Source: ChEMBL document CHEMBL3091449, “Synthesis and antimicrobial profile of N-substituted imidazolium oximes and their monoquaternary salts against multidrug resistant bacteria” (2013)

What was measured:
Aeromonas hydrophila [1] = assay: Antibacterial activity against Aeromonas hydrophila FNSST 014 after 18 to 24 hrs by two-fold broth microdilution assay; format: functional
Outline: (§1)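 CLSI two-fold broth microdilution was used. Compounds were dissolved in DMSO, brought to 10 mg/mL in medium, then serially diluted in Mueller Hinton broth over 400–0.09 µg/mL. Overnight MHB cultures were diluted to 10^6 CFU/mL, and 10 µL was added per well. Plates were incubated 18–24 h at 37 °C, then 0.2 mg/mL INT was added for 30 min at 37 °C. MIC was the lowest concentration with no visible growth or pink colour, triplicate.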

Aeromonas hydrophila [2] = assay: Antibacterial activity against Aeromonas hydrophila FNSST 014 assessed as diameter of zone of inhibition at 250 ug/disc after 24 hrs by disc diffusion method; format: functional; conditions: FNSST 014, 24 h, read-out: DIZ
Outline: (§2)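 Bacteria were grown overnight at 37 °C in TSB to about 10^6 cfu/mL, and 100 µL was spread on Mueller Hinton agar. Sterile 6 mm discs were each loaded with 25 µL of a 10 mg/mL stock in 96% ethanol, giving 250 µg/disc. Ethanol served as the negative control. Plates were incubated 24 h at 37 °C. Inhibition zone diameter was measured including the disc, in triplicate, as mean ± SE.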

Klebsiella pneumoniae [3] = assay: Antibacterial activity against Klebsiella pneumoniae FNSST 011 assessed as diameter of zone of inhibition at 250 ug/disc after 24 hrs by disc diffusion method; format: functional; conditions: FNSST 011, 24 h, read-out: DIZ; outline: as §2
Enterococcus faecalis [4] = assay: Antibacterial activity against Enterococcus faecalis ATCC 29212 assessed as diameter of zone of inhibition at 250 ug/disc after 24 hrs by disc diffusion method; format: functional; conditions: ATCC 29212, 24 h, read-out: DIZ; outline: as §2
Escherichia coli [5] = assay: Antibacterial activity against Escherichia coli FNSST 982 after 18 to 24 hrs by two-fold broth microdilution assay; format: functional; outline: as §1
Klebsiella pneumoniae [6] = assay: Antibacterial activity against Klebsiella pneumoniae FNSST 011 after 18 to 24 hrs by two-fold broth microdilution assay; format: functional; outline: as §1
Pseudomonas aeruginosa [7] = assay: Antibacterial activity against Pseudomonas aeruginosa FNSST 982 assessed as diameter of zone of inhibition at 250 ug/disc after 24 hrs by disc diffusion method; format: functional; conditions: FNSST 982, 24 h, read-out: DIZ; outline: as §2
Escherichia coli [8] = assay: Ratio of gentamicin MIC to compound MIC for Escherichia coli FNSST 982; format: functional
Escherichia coli [9] = assay: Antibacterial activity against Escherichia coli FNSST 982 assessed as diameter of zone of inhibition at 250 ug/disc after 24 hrs by disc diffusion method; format: functional; conditions: FNSST 982, 24 h, read-out: DIZ; outline: as §2
Clostridium perfringens [10] = assay: Antibacterial activity against Clostridium perfringens FNSST 4999 after 18 to 24 hrs by two-fold broth microdilution assay; format: functional
Outline: (§3)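 CLSI two-fold broth microdilution. Compounds dissolved in DMSO, 10 mg/mL stock, serially diluted to 400–0.09 µg/mL in Mueller Hinton broth. Wells inoculated with 10^6 CFU/mL bacteria and incubated 18–24 h at 37 °C. 0.2 mg/mL INT added for 30 min. MIC taken as the lowest concentration with no visible growth or pink colour. Triplicate.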

Aspergillus fumigatus = assay: Antifungal activity against Aspergillus fumigatus FNSST 3833 assessed as diameter of zone of inhibition at 250 ug/disc after 72 hrs by disc diffusion method; format: functional; conditions: FNSST 3833, 72 h, read-out: DIZ
Outline: (§4)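 Fungi were grown overnight at 30 °C in Sabouraud dextrose broth to 10^4 cfu/mL, and 100 µL was spread on Sabouraud dextrose agar. 6 mm discs carried 250 µg (25 µL of a 10 mg/mL stock in 96% ethanol), with ethanol as the negative control. Incubation was at 30 °C for 48 h (yeast) or 72 h (molds). Zone diameter was read including the disc, in triplicate, mean ± SE.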

Clostridium perfringens [11] = assay: Antibacterial activity against Clostridium perfringens FNSST 4999 assessed as diameter of zone of inhibition at 250 ug/disc after 24 hrs by disc diffusion method; format: functional; conditions: FNSST 4999, 24 h, read-out: DIZ
Outline: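 Disc diffusion per CLSI: 100 µL of 10^6 cfu/mL bacterial suspension spread on Mueller Hinton agar. 6 mm discs loaded with 25 µL of 10 mg/mL compound stock in 96% ethanol (250 µg/disc); ethanol as negative control. Incubated 24 h at 37 °C. Inhibition zone diameter measured in mm including the disc, triplicate, reported as mean ± SE.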

Candida albicans = assay: Antifungal activity against Candida albicans ATCC 10231 assessed as diameter of zone of inhibition at 250 ug/disc after 48 hrs by disc diffusion method; format: functional; conditions: ATCC 10231, 48 h, read-out: DIZ; outline: as §4
Staphylococcus aureus [12] = assay: Antibacterial activity against Staphylococcus aureus ATCC 25923 after 18 to 24 hrs by two-fold broth microdilution assay; format: functional; outline: as §1
Bacillus cereus [13] = assay: Antibacterial activity against Bacillus cereus ATCC 11778 after 18 to 24 hrs by two-fold broth microdilution assay; format: functional; outline: as §1
Staphylococcus aureus [14] = assay: Antibacterial activity against Staphylococcus aureus ATCC 25923 assessed as diameter of zone of inhibition at 250 ug/disc after 24 hrs by disc diffusion method; format: functional; conditions: ATCC 25923, 24 h, read-out: DIZ; outline: as §2
Enterococcus faecalis [15] = assay: Antibacterial activity against Enterococcus faecalis ATCC 29212 after 18 to 24 hrs by two-fold broth microdilution assay; format: functional; outline: as §1
Pseudomonas aeruginosa [16] = assay: Antibacterial activity against Pseudomonas aeruginosa FNSST 982 after 18 to 24 hrs by two-fold broth microdilution assay; format: functional; outline: as §1
Talaromyces funiculosus = assay: Antifungal activity against Penicillium funiculosum FNSST 3724 assessed as diameter of zone of inhibition at 250 ug/disc after 72 hrs by disc diffusion method; format: functional; conditions: FNSST 3724, 72 h, read-out: DIZ; outline: as §4
Bacillus cereus [17] = assay: Antibacterial activity against Bacillus cereus ATCC 11778 assessed as diameter of zone of inhibition at 250 ug/disc after 24 hrs by disc diffusion method; format: functional; conditions: ATCC 11778, 24 h, read-out: DIZ; outline: as §2
Staphylococcus aureus [18] = assay: Antibacterial activity against Staphylococcus aureus ATCC 25923 assessed as diameter of zone of inhibition at 15 ug/disc after 24 hrs by disc diffusion method; format: functional, organism-based
Outline: (§5)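 Gentamicin 15 µg disc run as positive control in CLSI disc diffusion. Lawn of 100 µL of 10^6 cfu/mL bacteria on Mueller Hinton agar, incubated 24 h at 37 °C. Zone diameter measured in mm including the 6 mm disc, triplicate, mean ± SE.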

Acinetobacter baumannii = assay: Antibacterial activity against SIM-1 expressing Acinetobacter baumannii isolate 170 after 18 to 24 hrs by two-fold broth microdilution assay; format: functional; outline: as §3
Aeromonas caviae [19] = assay: Antibacterial activity against TEM-1/CTX-M-15 expressing Aeromonas caviae isolate 260 after 18 to 24 hrs by two-fold broth microdilution assay; format: functional; outline: as §1
Pseudomonas aeruginosa [20] = assay: Antibacterial activity against GIM-1 expressing Pseudomonas aeruginosa isolate 197 after 18 to 24 hrs by two-fold broth microdilution assay; format: functional; outline: as §1
Enterobacter cloacae [21] = assay: Antibacterial activity against TEM-1/CTX-M-15 expressing Enterobacter cloacae isolate 62 after 18 to 24 hrs by two-fold broth microdilution assay; format: functional
Escherichia coli [22] = assay: Antibacterial activity against […] expressing Escherichia coli isolate 4024 after 18 to 24 hrs by two-fold broth microdilution assay; format: functional; outline: as §3
Pseudomonas aeruginosa [23] = assay: Antibacterial activity against Pseudomonas aeruginosa FNSST 982 assessed as diameter of zone of inhibition at 15 ug/disc after 24 hrs by disc diffusion method; format: functional, organism-based; outline: as §5
Aeromonas caviae [24] = assay: Antibacterial activity against […] expressing Aeromonas caviae isolate 258 after 18 to 24 hrs by two-fold broth microdilution assay; format: functional; outline: as §1
Kluyvera intermedia = assay: Antibacterial activity against TEM-1/SHV-12/[…] expressing Enterobacter intermedius isolate 243 after 18 to 24 hrs by two-fold broth microdilution assay; format: functional; outline: as §1
Aeromonas hydrophila [25] = assay: Antibacterial activity against Aeromonas hydrophila FNSST 014 assessed as diameter of zone of inhibition at 15 ug/disc after 24 hrs by disc diffusion method; format: functional, organism-based; outline: as §5
Clostridium perfringens [26] = assay: Antibacterial activity against Clostridium perfringens FNSST 4999 assessed as diameter of zone of inhibition at 15 ug/disc after 24 hrs by disc diffusion method; format: functional, organism-based; outline: as §5
Klebsiella pneumoniae [27] = assay: Antibacterial activity against Klebsiella pneumoniae FNSST 011 assessed as diameter of zone of inhibition at 15 ug/disc after 24 hrs by disc diffusion method; format: functional, organism-based; outline: as §5
Aeromonas hydrophila [28] = assay: Antibacterial activity against TEM-1/SHV-12 expressing Aeromonas hydrophila isolate 268 after 18 to 24 hrs by two-fold broth microdilution assay; format: functional; outline: as §1
Enterococcus faecalis [29] = assay: Antibacterial activity against Enterococcus faecalis ATCC 29212 assessed as diameter of zone of inhibition at 15 ug/disc after 24 hrs by disc diffusion method; format: functional, organism-based; outline: as §5
[30] = test system: Stenotrophomonas maltophilia; assay: Antibacterial activity against […] expressing Stenotrophomonas maltophilia isolate 125 after 18 to 24 hrs by two-fold broth microdilution assay; format: functional; outline: as §1
Escherichia coli [31] = assay: Antibacterial activity against […] expressing Escherichia coli isolate 235 after 18 to 24 hrs by two-fold broth microdilution assay; format: functional; outline: as §3
Escherichia coli [32] = assay: Antibacterial activity against Escherichia coli FNSST 982 assessed as diameter of zone of inhibition at 15 ug/disc after 24 hrs by disc diffusion method; format: functional, organism-based; outline: as §5
Enterobacter cloacae [33] = assay: Antibacterial activity against CTX-15 expressing Enterobacter cloacae isolate 51 after 18 to 24 hrs by two-fold broth microdilution assay; format: functional
Klebsiella pneumoniae [34] = assay: Antibacterial activity against TEM-1/SHV-12 expressing Klebsiella pneumoniae isolate 303 after 18 to 24 hrs by two-fold broth microdilution assay; format: functional; outline: as §1
Bacillus cereus [35] = assay: Antibacterial activity against Bacillus cereus ATCC 11778 assessed as diameter of zone of inhibition at 15 ug/disc after 24 hrs by disc diffusion method; format: functional, organism-based; outline: as §5
Escherichia coli [36] = assay: Antibacterial activity against TEM-1/SHV-12 expressing Escherichia coli isolate 237 after 18 to 24 hrs by two-fold broth microdilution assay; format: functional; outline: as §3
Enterobacter cloacae [37] = assay: Antibacterial activity against TEM-1/SHV-12 expressing Enterobacter cloacae isolate 306 after 18 to 24 hrs by two-fold broth microdilution assay; format: functional

In the case of `O/N=C/c1n(Cc2ccccc2)cc[n+]1-c1ccccc1.[Br-]`, the MIC (Aeromonas hydrophila [1]) was 25 µg/mL, the zone of inhibition at 250 µg/disc (Aeromonas hydrophila [2]) was 15.3 mm and the zone of inhibition at 250 µg/disc (Klebsiella pneumoniae [3]) was 15.5 mm. For the same molecule, the zone of inhibition at 250 µg/disc (Enterococcus faecalis [4]) was 13.3 mm, the MIC (Escherichia coli [5]) was 3.12 µg/mL and the MIC (Klebsiella pneumoniae [6]) was 31.2 µg/mL. It also gave a zone of inhibition at 250 µg/disc (Pseudomonas aeruginosa [7]) of 14.9 mm, a Ratio (Escherichia coli [8]) of 10 and a zone of inhibition at 250 µg/disc (Escherichia coli [9]) of 12.3 mm. The MIC (Clostridium perfringens [10]) was 25 µg/mL, the zone of inhibition at 250 µg/disc (Aspergillus fumigatus) was 20.8 mm and the zone of inhibition at 250 µg/disc (Clostridium perfringens [11]) was 16.6 mm. It also gave a zone of inhibition at 250 µg/disc (Candida albicans) of 18.1 mm, an MIC (Staphylococcus aureus [12]) of 12.5 µg/mL and an MIC (Bacillus cereus [13]) of 25 µg/mL. The zone of inhibition at 250 µg/disc (Staphylococcus aureus [14]) was 12.5 mm, the MIC (Enterococcus faecalis [15]) was 25 µg/mL and the MIC (Pseudomonas aeruginosa [16]) was 25 µg/mL. The zone of inhibition at 250 µg/disc (Talaromyces funiculosus) was 17.4 mm and the zone of inhibition at 250 µg/disc (Bacillus cereus [17]) was 15 mm.

In the case of GENTAMICIN, the inhibition zone (IZ) (Staphylococcus aureus [18]) was 23.9 mm, the MIC (Acinetobacter baumannii) was 16 µg/mL and the MIC (Aeromonas caviae [19]) was 32 µg/mL. For the same molecule, the MIC (Aeromonas hydrophila [1]) was 8 µg/mL, the MIC (Pseudomonas aeruginosa [20]) was > 8 µg/mL and the MIC (Enterobacter cloacae [21]) was 4 µg/mL. It also gave an MIC (Escherichia coli [5]) of 32 µg/mL, an MIC (Klebsiella pneumoniae [6]) of 8 µg/mL and an MIC (Escherichia coli [22]) of 64 µg/mL. It also gave an MIC (Clostridium perfringens [10]) of 0.5 µg/mL, an inhibition zone (IZ) (Pseudomonas aeruginosa [23]) of 9.2 mm and an MIC (Aeromonas caviae [24]) of 12.8 µg/mL. For the same molecule, the MIC (Kluyvera intermedia) was 2 µg/mL, the inhibition zone (IZ) (Aeromonas hydrophila [25]) was 12.6 mm and the inhibition zone (IZ) (Clostridium perfringens [26]) was 21.7 mm. The MIC (Staphylococcus aureus [12]) was 1 µg/mL, the MIC (Bacillus cereus [13]) was 4 µg/mL and the inhibition zone (IZ) (Klebsiella pneumoniae [27]) was 18.2 mm. The MIC (Aeromonas hydrophila [28]) was 4 µg/mL, the inhibition zone (IZ) (Enterococcus faecalis [29]) was 14.6 mm and the MIC [30] was 2 µg/mL. For the same molecule, the MIC (Escherichia coli [31]) was 16 µg/mL, the MIC (Enterococcus faecalis [15]) was 4 µg/mL and the MIC (Pseudomonas aeruginosa [16]) was 64 µg/mL. It also gave an inhibition zone (IZ) (Escherichia coli [32]) of 11.5 mm, an MIC (Enterobacter cloacae [33]) of 128 µg/mL and an MIC (Klebsiella pneumoniae [34]) of 32 µg/mL. It also gave an inhibition zone (IZ) (Bacillus cereus [35]) of 18.2 mm, an MIC (Escherichia coli [36]) of 8 µg/mL and an MIC (Enterobacter cloacae [37]) of 256 µg/mL.
